SENP8 block-1: SENP8 protease inhibitors, primary screen, biochemical, luminescence; AID 2540, 2010; Sentrin-specific protease 8 (Homo sapiens), Q96LD8; purified SENP8, Z-RLRGG-aminoluciferin cleavage; 1.2% of 330,000 active; inhibition, % at 10 µM; in the data active = inhibition above about 50%
SENP7 block: SENP7 protease inhibitors, primary screen, biochemical, luminescence, uHTS; Sentrin-specific protease 7 (Homo sapiens), Q9BQF6; recombinant SENP7, Z-RLRGG-aminoluciferin luminescence, 40 min; inhibition, % at 5 µM; 1.5% of 330,000 active;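 active = inhibition above about 50% at the single test dose, limit read from the data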;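 also: plate controls were DMSO with enzyme for no effect and no enzyme buffer wells for full effect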
SENP8 block-2: human SENP8 protease inhibitors, primary screen, biochemical, fluorescence, Nedd8 protein substrate, uHTS. Sentrin-specific protease 8 (Homo sapiens), Q96LD8. recombinant SENP8. inhibition, % at 20 µM. 0.64% of 360,000 active; in the data active = inhibition mostly above about 40%, no sharp cut-off; inactive = mostly below about 27%
SENP6 block: SENP6 protease inhibitors, primary screen, biochemical, luminescence, uHTS; inhibition, % at 10 µM; Recombinant SENP6 catalytic domain, aminoluciferin luminescence; AID 2599, 2010; 1.8% of 330,000 active;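 active = inhibition above about 50% at the single tested dose, limit read from the data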;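 also: plate controls were DMSO wells with enzyme for no effect and DMSO wells lacking enzyme for full effect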
SENP1 FRET inh: human SENP1 catalytic domain inhibitors, primary screen, biochemical, FRET, uHTS. AID 624204, 2012. recombinant SENP1 catalytic domain, CyPet-SUMO1-YPet FRET cleavage. inhibition, % at 10 µM. Sentrin-specific protease 1 (Homo sapiens), Q9P0U3. 0.21% of 360,000 active;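 active = inhibition at least 30% at 10 µM, raw YFP signal under a set limit, fluorescence ratio 0.5 to 1.5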;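 also: 0% = enzyme with DMSO and 100% = no enzyme wells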
Target sequence (Q9P0U3 419-644 limits assumed): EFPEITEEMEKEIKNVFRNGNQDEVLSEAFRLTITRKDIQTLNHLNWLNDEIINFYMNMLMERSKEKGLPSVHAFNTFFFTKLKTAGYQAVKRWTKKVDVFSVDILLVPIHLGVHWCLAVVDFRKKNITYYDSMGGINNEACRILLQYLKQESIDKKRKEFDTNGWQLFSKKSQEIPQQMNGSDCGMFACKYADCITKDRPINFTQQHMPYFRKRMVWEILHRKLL
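Test system: recombinant human SENP1 catalytic domain, His6-tagged / Medium: pH 8 Tris buffer with EDTA, NaCl, BME, BSA, NP40, catalase / Also added: SUMO1 FRET substrate flanked by Cypet and Ypet, 25 nM / Times: 50 min reaction at room temperature / Signal: FRET, CFP and YFP emission / Control set: no-enzyme low control and enzyme-plus-DMSO high control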
SENP8 conf: SENP8 protease inhibitors, retest, confirmation, biochemical, luminescence, single concentration. Recombinant SENP8, Z-RLRGG-aminoluciferin luminescence, 60 min. shares compounds with SENP7 block. inhibition, % at 12.5 µM. 40% of 6,200 active;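 active = mean inhibition across replicates above about 50%, limit read from the data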
SENP6 confirm: SENP6 protease inhibitors, confirmation, biochemical, luminescence, single concentration | shares compounds with SENP7 block | recombinant SENP6, Z-RLRGG-aminoluciferin luminescence | inhibition, % at 12.5 µM | 58% of 6,200 active | AID 488915, 2010
SENP7 confirm: SENP7 protease inhibitors, retest, confirmation, biochemical, luminescence, single concentration; shares compounds with SENP7 block; recombinant SENP7, Z-RLRGG-aminoluciferin luminescence, 40 min; inhibition, % at 12.5 µM; 69% of 6,200 active
Casp3 SENP sel: caspase-3 protease inhibitors, confirmation, selectivity assay for SENP inhibitor project, biochemical, single concentration | shares compounds with SENP7 block | purified caspase-3, Z-DEVD-aminoluciferin luminescence, 60 min | inhibition, % at 12.5 µM | 60% of 6,200 active | AID 488918, 2010;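 active = mean inhibition above about 50%, limit read from the data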;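 also: plate controls were enzyme with DMSO for no effect and wells without caspase-3 for full effect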
Target sequence (P42574 28-227 limits assumed): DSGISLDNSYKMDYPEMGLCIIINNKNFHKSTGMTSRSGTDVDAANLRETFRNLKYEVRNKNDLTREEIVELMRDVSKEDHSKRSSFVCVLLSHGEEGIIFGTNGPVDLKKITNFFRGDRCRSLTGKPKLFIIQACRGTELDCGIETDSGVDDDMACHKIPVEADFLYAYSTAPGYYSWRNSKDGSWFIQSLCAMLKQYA
Luc interf: luminescence interference (SENP counter-screen). shares compounds with SENP7 block. Pre-incubated SENP8/Z-RLRGG-aminoluciferin, luciferase luminescence interference. inhibition, % at 12.5 µM. 39% of 6,200 active. AID 488919;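 active = mean inhibition above about 50% when retested at one dose, limit read from the data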;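 also: plate controls were DMSO wells with completed reaction for no effect and substrate without enzyme for full effect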
* = called active by the depositor. Hits are enriched below; roughly 2.5% of the tested compounds scored in any of these assays.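 The calls were made as follows, unless noted: active = mean inhibition above about 50% in the one-dose retest (limit read from the data); inactive = the rest.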

How did O=C(c1cc(-c2ccccc2)on1)N1CCCCCC1 do in these assays?
SENP8 block-1: -2; SENP7 block: 5; SENP8 block-2: 9; SENP6 block: 5; SENP1 FRET inh: 0

Results for CCc1nc2c(OCc3ccc(F)c(F)c3)cccn2c1N(C)C(=O)c1ccc(C)cc1 ?
SENP8 block-2: 16; SENP1 FRET inh: -1

How did C/C(CCc1ccc2c(c1)OCO2)=N\NC(=O)c1ccccc1Br do in these assays?
SENP8 block-1: -3; SENP7 block: 7; SENP8 block-2: 13; SENP6 block: 2; SENP1 FRET inh: 2

Results for COCCN1C[C@@H](CO)O[C@@H](n2cnc3c(NC4CCC4)ncnc32)C1 ?
SENP8 block-2: 9; SENP1 FRET inh: 0

How did Nc1c(-c2ccc(Cl)cc2)nnn1-c1ccccc1 do in these assays?
SENP8 block-1: 19; SENP7 block: 47; SENP8 block-2: 20; SENP6 block: 51*; SENP1 FRET inh: 0; SENP8 conf: 35; SENP6 confirm: 30; SENP7 confirm: 65*; Casp3 SENP sel: 50*; Luc interf: 2

How did C/C(CC(C)C)=N\NS(=O)(=O)c1ccc(C)c([N+](=O)[O-])c1 do in these assays?
SENP8 block-1: 4; SENP7 block: 3; SENP8 block-2: 27; SENP6 block: 85*; SENP1 FRET inh: 0; SENP8 conf: -10; SENP6 confirm: -10; SENP7 confirm: -6; Casp3 SENP sel: 4; Luc interf: 0

How did COc1cc(Cn2c(N)c(C#N)c3nc4ccccc4nc32)cc(OC)c1 do in these assays?
SENP8 block-1: 23; SENP7 block: 8; SENP8 block-2: -295; SENP6 block: 88*; SENP1 FRET inh: -122; SENP8 conf: 5; SENP6 confirm: 8; SENP7 confirm: 12; Casp3 SENP sel: 5; Luc interf: 7

What do the screens show for `COc1ccc2cc(C(=O)N3CCc4ccccc43)[nH]c2c1`?
SENP8 block-1: 53*; SENP7 block: 93*; SENP8 block-2: -24; SENP6 block: 86*; SENP1 FRET inh: -28; SENP8 conf: 22; SENP6 confirm: 34; SENP7 confirm: 23; Casp3 SENP sel: 22; Luc interf: 0

What do the screens show for `Cc1cc(C(=O)N/N=C/c2c(C)nn(-c3ccccc3)c2C)c(C)o1`?
SENP8 block-1: 35; SENP7 block: 36; SENP8 block-2: 25; SENP6 block: 50*; SENP1 FRET inh: 0; SENP8 conf: 34; SENP6 confirm: 25; SENP7 confirm: 60*; Casp3 SENP sel: 55*; Luc interf: 23

What do the screens show for `CCCCNC(=O)CSc1nc2cc3c(cc2c(=O)n1CCC(=O)NCCc1ccc(OC)c(OC)c1)OCO3`?
SENP8 block-1: -8; SENP7 block: -9; SENP8 block-2: 5; SENP6 block: 11; SENP1 FRET inh: -1

Results for Cc1ccc(C(=O)Nc2ncc(C)s2)o1 ?
SENP8 block-1: 35; SENP7 block: 67*; SENP8 block-2: -1; SENP6 block: 60*; SENP1 FRET inh: 2; SENP8 conf: 62*; SENP6 confirm: 58*; SENP7 confirm: 87*; Casp3 SENP sel: 90*; Luc interf: 67*

Results for O=C(Nc1ccc2c(c1)OCCO2)c1cccc2nc3ccccc3nc12 ?
SENP8 block-1: -2; SENP7 block: 1; SENP8 block-2: 32; SENP6 block: -16; SENP1 FRET inh: 3

What do the screens show for `CN(C)c1ccc(C(=O)c2ccc(O)cc2O)cc1`?
SENP8 block-1: 49; SENP7 block: 42; SENP8 block-2: 31; SENP6 block: 67*; SENP1 FRET inh: 1; SENP8 conf: 54*; SENP6 confirm: 51*; SENP7 confirm: 83*; Casp3 SENP sel: 46; Luc interf: 60*

How did Cc1ccc(/C=N/Nc2nnc(Cl)c3ccccc23)cc1 do in these assays?
SENP8 block-1: 86*; SENP7 block: 95*; SENP8 block-2: -10; SENP6 block: 93*; SENP1 FRET inh: 2; SENP8 conf: 44; SENP6 confirm: 49; SENP7 confirm: 42; Casp3 SENP sel: 37; Luc interf: 17

Results for N/C(=N\OCc1ccc([N+](=O)[O-])cc1)c1ccccn1 ?
SENP8 block-1: 90*; SENP7 block: 96*; SENP6 block: 95*; SENP8 conf: 94*; SENP6 confirm: 94*; SENP7 confirm: 100*; Casp3 SENP sel: 95*; Luc interf: 71*

Results for C(=C\c1nnc(-c2cccs2)o1)/c1ccccc1 ?
SENP8 block-1: 74*; SENP7 block: 3; SENP8 block-2: -275; SENP6 block: 81*; SENP1 FRET inh: 0; SENP8 conf: 15; SENP6 confirm: 61*; SENP7 confirm: 88*; Casp3 SENP sel: 65*; Luc interf: 34

What do the screens show for `O=C(Nc1sc(-c2ccccc2)cc1C(=O)O)c1ccccc1`?
SENP8 block-1: 66*; SENP7 block: 28; SENP8 block-2: -321; SENP6 block: 84*; SENP1 FRET inh: -5; SENP8 conf: -11; SENP6 confirm: 74*; SENP7 confirm: 74*; Casp3 SENP sel: 27; Luc interf: 60*

Results for O=C(c1cnn(-c2ccccc2)c1)c1ccc2ccccc2c1O ?
SENP8 block-1: 41; SENP7 block: 86*; SENP8 block-2: 14; SENP6 block: 7; SENP1 FRET inh: 15; SENP8 conf: 12; SENP6 confirm: 16; SENP7 confirm: 0; Casp3 SENP sel: 27; Luc interf: 1
